# Assays:
# μ opioid receptor (MOR) = type: binding
# NK1R [1] = target: T1, NK1R (Homo sapiens, UniProt P25103); assay: hNK1/CHO cell membrane radioligand binding assay; details: binding ratio human/rat NK1
# Target sequence in this assay (P25103 whole entry): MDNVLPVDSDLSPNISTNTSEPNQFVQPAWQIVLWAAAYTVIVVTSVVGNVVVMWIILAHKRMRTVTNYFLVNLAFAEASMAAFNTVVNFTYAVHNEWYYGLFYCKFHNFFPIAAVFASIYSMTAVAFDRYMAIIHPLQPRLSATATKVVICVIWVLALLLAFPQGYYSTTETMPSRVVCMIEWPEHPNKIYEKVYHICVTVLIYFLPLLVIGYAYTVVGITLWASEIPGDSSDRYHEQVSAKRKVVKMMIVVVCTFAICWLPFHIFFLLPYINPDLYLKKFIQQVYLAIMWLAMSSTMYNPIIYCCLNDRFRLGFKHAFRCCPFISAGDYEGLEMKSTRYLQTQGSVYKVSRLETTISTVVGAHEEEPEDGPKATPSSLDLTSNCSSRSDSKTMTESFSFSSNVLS
# GPI (MOR) = assay: Guinea pig isolated ileum; type: cell-based; details: IC50 μ / IC50 δ
# Summary of the method: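 Male Hartley guinea pig ileum LMMP (0.1 Hz, 0.4 ms) and male ICR mouse vasa deferentia (0.5 g tension, Mg-free Krebs, 37 °C, O2/CO2 95:5; 0.1 Hz single pulses, 2.0 ms), electrically stimulated at supramaximal voltage.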
# GPI/LMMP (NK1R) = GPI/LMMP (NK1R) (Cavia porcellus, UniProt P30547); assay: GPI/LMMP functional assay at NK1R; type: cell-based, guinea pig; details: at the concentration printed in the cell
# GPI/LMMP (NK1R), sequence (P30547 whole entry): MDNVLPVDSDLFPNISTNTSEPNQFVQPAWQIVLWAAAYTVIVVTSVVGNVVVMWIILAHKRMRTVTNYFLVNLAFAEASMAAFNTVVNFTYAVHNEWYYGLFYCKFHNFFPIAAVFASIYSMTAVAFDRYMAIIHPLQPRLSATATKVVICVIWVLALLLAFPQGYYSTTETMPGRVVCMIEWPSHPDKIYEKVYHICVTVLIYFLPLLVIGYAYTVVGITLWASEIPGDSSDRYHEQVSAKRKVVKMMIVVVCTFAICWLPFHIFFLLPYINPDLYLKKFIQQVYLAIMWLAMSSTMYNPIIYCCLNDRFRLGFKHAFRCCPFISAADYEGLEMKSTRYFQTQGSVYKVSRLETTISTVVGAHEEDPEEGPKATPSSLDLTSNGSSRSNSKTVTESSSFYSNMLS
# MOR = MOR (Homo sapiens, UniProt P35372); type: cell-based
# MOR, sequence (P35372 whole entry): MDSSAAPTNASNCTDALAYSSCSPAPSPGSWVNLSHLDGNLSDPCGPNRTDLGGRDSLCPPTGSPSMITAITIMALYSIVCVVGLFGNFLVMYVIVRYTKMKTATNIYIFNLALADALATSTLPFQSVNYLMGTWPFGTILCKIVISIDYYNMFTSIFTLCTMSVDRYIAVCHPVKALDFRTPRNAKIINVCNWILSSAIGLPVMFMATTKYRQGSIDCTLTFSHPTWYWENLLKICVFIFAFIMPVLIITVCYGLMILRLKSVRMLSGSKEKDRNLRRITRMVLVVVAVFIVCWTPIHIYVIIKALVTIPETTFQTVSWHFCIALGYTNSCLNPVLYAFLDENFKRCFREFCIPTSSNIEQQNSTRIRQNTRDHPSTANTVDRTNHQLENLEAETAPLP
# NK1R [2] = target: T1, NK1R; type: cell-based
# Target sequence in this assay (P25103 whole entry, species assumed): as the sequence (P25103 whole entry) above
smiles,measurement,setting,value
Cc1cc(O)cc(C)c1C[C@H](N)C(=O)N[C@H](C)C(=O)NCC(=O)N[C@@H](Cc1ccccc1)C(=O)N1CCC[C@H]1C(=O)N[C@@H](CC(C)C)C(=O)N[C@@H](Cc1c[nH]c2ccccc12)C(=O)NCc1cc(C(F)(F)F)cc(C(F)(F)F)c1 [ligand 4],Ki^μ/Ki^δ,μ opioid receptor (MOR); binding ratio MOR/DOR,3/1
same,log[IC50±] (MOR),"μ opioid receptor (MOR); log IC50 from nonlinear regression, MOR binding",−8.63 ± 0.04
same,Ki^hNK1/Ki^rNK1,NK1R [1],1/19
same,GPI/MVD IC50 ratio,GPI (MOR),26/1
same,GPI/LMMP (NK1R) agonism,GPI/LMMP (NK1R),none at 100 nM
same,MOR/DOR IC50 ratio (cAMP assay),MOR,6/1
same,Kb,NK1R [2],11 ± 10 nM

# Source: article PMC5769151 (Journal of medicinal chemistry, 2015)
